# Reference: PubChem BioAssay AID1525 (The Scripps Research Institute Molecular Screening Center, 2009)
# The other results are listed elsewhere or left out. Calls of active or inactive are those of the source.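 The calls were made as follows: active = mean activation over replicates above a set limit taken from the earlier TRPN1 channel primary screen (cut at about 19% in these data); inactive = the rest.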
# Tested on: TRPN1 (NOMPC) [Danio rerio]
# Assay: activators of TRPN1 (NOMPC) cation channel – cell-based, HEK293 TRPN1-YFP, Fluo-8 calcium, counter-screen for TRPML3 agonist project (AID 1525);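 also: 100% = carbachol and 0% = 0.3% DMSO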
# Conditions: HEK293 zebrafish TRPN1-YFP, Fluo-8 calcium fluorescence; at 3 µM; stronger effect = higher value; scaled: carbachol wells 100%, DMSO wells 0%
# How it was run: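 Assay system: Zebrafish TRPN1-YFP HEK293 cells | Dosing: One 3 µM compound dose per well | Times: Fluo-8 loading 1 h at 37 °C, then 30 min room temperature | Signal: Fluo-8 calcium, trypan red quencher, 5 s basal, 120 s post-addition | Measure: % activation from max/basal fluorescence ratio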
row,SMILES,activation
1,CC1CCCC(C)N1C(=O)CN1CCN(c2nc(-c3ccc(F)cc3)cs2)CC1 (stereo not drawn),4.68% (inactive)
2,CC1=CC(C)(C)N(C(=O)CSc2nnc(-c3ccccc3)o2)c2ccc(C)cc21,0.12% (inactive)
3,CCN(CC)C(=O)CC1(c2ccccc2OC)CCOC(C(C)C)C1 (stereo not drawn),-1.47% (inactive)
4,COc1ccc(Cl)cc1N(CC(=O)N1CCCCC1)S(C)(=O)=O,2.78% (inactive)
5,O=S(=O)(Nc1ccccc1N1CCOCC1)c1ccc(Cl)s1,0.07% (inactive)
6,CCOC(=O)C1=C(NC(=S)NC(=O)c2ccccc2)c2ccccc2CC1(C)C,15.5% (inactive)
7,COc1cc(/C=C(\C#N)c2nc3c(s2)CC(C)CC3)ccc1O (stereo not drawn),14% (inactive)
8,COc1ccc(N(CCC#N)S(=O)(=O)c2ccc(Cl)cc2)cc1,0.61% (inactive)
9,COc1ccccc1N(CC(=O)N1CCCCC1)S(=O)(=O)c1ccccc1,1.91% (inactive)
10,COc1ccc(S(=O)(=O)N2CCCC2)c(C)c1C,0.75% (inactive)
11,Cc1cccc(C)c1N1CCN(S(=O)(=O)N2CCCCC2)CC1,28.3% (active)
12,O=C(CC(O)(C(F)(F)F)C(F)(F)F)Nc1ccc(Cl)c(Cl)c1,21.3% (active)
13,CCOc1ccc(S(=O)(=O)N2CCCCCC2)c2ccccc12,-0.72% (inactive)
14,C=C(C)Cn1c(C)cc(C)c(S(=O)(=O)c2ccccc2C)c1=O,-3.19% (inactive)
15,c1ccc2c(C[n+]3csc4ccccc43)cccc2c1,-0.03% (inactive)
16,CC1(C)CCCC2=C1CC1C(=O)N(c3ccccc3)C(=O)C1C2 (stereo not drawn),-0.48% (inactive)
17,COc1ccc(-c2noc(CN(C)S(=O)(=O)c3ccc(C)cc3)n2)cc1,5.96% (inactive)
18,CCN(CC)S(=O)(=O)c1ccc2c3c(cccc13)C(=O)S2,-0.76% (inactive)
